# Measurements of several laboratories.
# Protocols differ between the studies behind these lines.
# Effect on: cell growth or viability
SMILES,cell line,method,tested at,time,viability
CC(=NNC(=O)c1ccccc1Cl)c1ccc(Nc2nnc(-c3ccc(Cl)cc3)c3ccccc23)cc1,HepG2,MTT,0.625 µM,24 h,28.3%
CC(=NNC(=O)COc1ccc2c(C)c(Cc3ccccc3)c(=O)oc2c1C)c1ccc(Br)cc1,HepG2,MTT,100 µg/mL,,34.7%
CC(C)(C)c1cnc(CSc2cnc(NC(=O)C3CCN(CCCCCSc4cccc5c4CN(C4CCC(=O)NC4=O)C5=O)CC3)s2)o1 (stereo not drawn),HH,CCK-8,10 nM,,93.5%
CC(=NNC(=O)c1ccccc1)c1ccc(Nc2nnc(-c3ccc(Cl)cc3)c3ccccc23)cc1,HepG2,MTT,0.312 µM,24 h,99.6%
CCOC(=O)c1nn(-c2cccc(Cl)c2)/c(=N/N=C(\C)c2ccc(NC(=O)c3ccccc3)cc2)s1,HepG2,MTT,2.5 µM,,2.82%
CC(C)(C)c1cnc(CSc2cnc(NC(=O)C3CCN(CCCCCCCCSc4cccc5c4C(=O)N(C4CCC(=O)NC4=O)C5=O)CC3)s2)o1 (stereo not drawn),HH,CCK-8,0.5 µM,,0%
O=C(C=Cc1ccccc1)Nc1ccc(Oc2nnc(-c3ccc(Cl)cc3)c3ccccc23)cc1,HepG2,MTT,5 µM,24 h,2.49%
CC(C)(C)c1cnc(CSc2cnc(NC(=O)C3CCN(C(=O)COCCOCCSc4cccc5c4C(=O)N(C4CCC(=O)NC4=O)C5=O)CC3)s2)o1 (stereo not drawn),HH,CCK-8,0.2 µM,,94.2%
CC(=O)c1nn(-c2ccccc2Cl)/c(=N/N=C(\C)c2ccc(NC(=O)c3ccccc3)cc2)s1,HepG2,MTT,78 nM,,71.7%
